Screening data deposited in PubChem by several laboratories.
In the library only some 2.6% were active in any assay of this set; here they are far more common.
NPY-Y1 antag – blocks the human neuropeptide Y Y1 receptor; P25929; inhibition, % at 3.6 µM; AID 1040; HEK293-CNG Y1 cells, membrane potential fluorescence; NPY at EC95, then isoproterenol; 1% of 200,000 active;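 active = inhibition above the campaign mean inhibition of all tested compounds plus 3 SD, cut at about 20% in these data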;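 also: 0% = DMSO wells given NPY plus isoproterenol and 100% = isoproterenol alone without NPY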
Target sequence (P25929 whole entry, looked up): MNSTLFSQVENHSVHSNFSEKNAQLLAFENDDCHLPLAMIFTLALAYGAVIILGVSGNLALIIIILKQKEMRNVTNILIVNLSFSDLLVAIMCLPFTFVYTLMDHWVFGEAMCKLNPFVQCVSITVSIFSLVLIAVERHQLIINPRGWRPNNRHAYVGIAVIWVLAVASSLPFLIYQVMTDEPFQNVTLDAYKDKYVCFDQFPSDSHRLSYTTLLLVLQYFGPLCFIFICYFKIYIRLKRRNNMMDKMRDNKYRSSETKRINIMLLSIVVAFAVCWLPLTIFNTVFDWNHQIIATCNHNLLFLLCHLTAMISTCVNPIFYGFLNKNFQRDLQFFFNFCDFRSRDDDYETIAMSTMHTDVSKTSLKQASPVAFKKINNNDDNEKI
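Assay system: HEK293 cells with Y1 receptor plus CNG channel | Probe or stimulus: NPY (25 nM), isoproterenol (1 µM), Ro 20-1724 (25 µM) | Timing: Compound incubation 1 h at room temperature, readout 45 min post-stimulation | Measured by: Membrane-potential fluorescent dye readout | Benchmarks: High control isoproterenol alone, low control NPY with isoproterenol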
b-catenin transl – alters nuclear translocation of beta-catenin in HeLa cells; immunofluorescence imaging; nuclear translocation activity, % at 5 µM; 0.3% of 190,000 active;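 active = nuclear translocation activity above 50% at 5 µM, with a well cell count of 50 or more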;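 also: per-cell ratio of nuclear to cytoplasmic median beta-catenin stain intensity; plate controls were DMSO negative control for no effect and GSK-3 inhibitor IX positive control for full effect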
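System: HeLa cells, endogenous beta-catenin; compound dosing: 5 µM primary single dose, 0.1% DMSO, 0.02–20 µM confirmation series; incubation: 24 h compound exposure at 37°C, 5% CO2; signal: beta-catenin immunofluorescence imaging with DAPI; evaluation: % activation, nuclear-to-cytoplasmic median beta-catenin signal ratio per cell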
MT stabilizer – stabilizes microtubules in HeLa cells; HeLa tubulin immunostaining HCS, 24 h; share of cells brighter than vehicle mean+2SD; % tubulin-high responders, % at 10 µM; 0.83% of 200,000 active; AID 2205;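 active = plate Z-score above 3 for both tubulin-high and condensed-nucleus cell shares, with cell loss under 80%, at 10 µM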;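 also: anti alpha tubulin signal scored within the nucleus-defined area of each cell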
NPY Y2 blocker – NPY-Y2 (human) receptor antagonism; P49146; NPY-Y2 expressing cells, antagonist mode; inhibition, % at 2.7 µM; 0.99% of 140,000 active; AID 793;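 also: 0% = vehicle with agonist challenge and 100% = reference antagonist with challenge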
Target sequence (P49146 whole entry, looked up): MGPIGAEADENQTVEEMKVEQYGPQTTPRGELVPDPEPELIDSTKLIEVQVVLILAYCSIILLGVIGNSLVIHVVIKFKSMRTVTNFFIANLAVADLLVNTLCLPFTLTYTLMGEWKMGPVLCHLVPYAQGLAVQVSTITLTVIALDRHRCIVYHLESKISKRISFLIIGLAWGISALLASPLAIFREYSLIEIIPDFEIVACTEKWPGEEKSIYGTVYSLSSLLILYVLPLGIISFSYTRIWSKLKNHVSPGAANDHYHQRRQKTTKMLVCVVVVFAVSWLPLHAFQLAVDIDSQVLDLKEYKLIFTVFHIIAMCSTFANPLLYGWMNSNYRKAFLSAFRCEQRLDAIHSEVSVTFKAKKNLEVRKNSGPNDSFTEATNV
NPY2 pot ag – human NPY-Y2 potentiation or agonism, primary screen; P49146; cells expressing NPY-Y2, potentiator/agonist read-out; activation, % at 3.6 µM; 0.45% of 220,000 active; AID 1359; in the data active = activation above about 27%;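 also: cells stimulated with NPY near EC25 plus isoproterenol at EC100; 0% = vehicle plus submaximal agonist and 100% = vehicle plus saturating agonist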
NPY1 pot ag – human NPY-Y1 potentiation or agonism, primary screen; P25929; NPY-Y1 expressing cells, potentiator/agonist activation; activation, % at 3.6 µM; 0.37% of 220,000 active; AID 1304; in the data active = activation above about 33%, passing the limit was not always enough;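 also: cells stimulated with NPY at EC10 then isoproterenol at EC100; 0% = low agonist plus stimulus and 100% = saturating agonist plus stimulus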
NPY1 antag conf – confirmation of human neuropeptide Y receptor Y1 antagonists | shares compounds with NPY-Y1 antag | HEK293-CNG NPY-Y1, membrane potential fluorescence, cAMP; NPY challenge against isoproterenol-raised cAMP | inhibition, % at 3.6 µM | 21% of 1,200 active; in the data active = inhibition above about 20%;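 also: 0% = vehicle with agonist plus stimulus and 100% = stimulus alone without agonist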
NPY2 antag ctr – human NPY-Y2 antagonism in NPY-Y1 counter-screen; shares compounds with NPY-Y1 antag; HEK293 NPY-Y2 CNG membrane potential fluorescence; cells given NPY, then isoproterenol; inhibition, % at 3.6 µM; 28% of 1,200 active; AID 1255;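 also: 0% = DMSO with agonist challenge and 100% = reference antagonist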
Numbers without * were called inactive; · = not tested or not shown. Rule as the data show it, unless noted: active = inhibition above about 17%; inactive = the rest.

SMILES | NPY-Y1 antag | b-catenin transl | MT stabilizer | NPY Y2 blocker | NPY2 pot ag | NPY1 pot ag | NPY1 antag conf | NPY2 antag ctr
CCOc1ccccc1-c1nn2c(Cc3ccccc3)nnc2s1 | 52.2* | -1.9 | 5.0 | 10.2 | -18.6 | -73.7 | 31.8* | 59.3*
Cc1c(N2C(=O)CSC2=S)c(=O)n(-c2ccccc2)n1C | 26.1* | -1.4 | 1.5 | · | 0.3 | 1.7 | 0.3 | 1.9
Cc1ccccc1-n1c(C)nnc1SCC(=O)N(C)C1CCS(=O)(=O)C1 (centres undefined) | 5.5 | -2.0 | 1.3 | · | -17.2 | 6.3 | · | ·
Cc1cc(-c2nc3ncccc3o2)ccc1NC(=S)NC(=O)C(C)C | 7.2 | 0.0 | 5.3 | · | -5.5 | -21.2 | · | ·
COc1ccc(CN2CCC(CO)(CCOc3ccccc3)CC2)c(OC)c1C | 24.3* | -1.2 | 2.2 | · | -22.0 | -15.3 | 11.2 | 17.1
O=C(O)CN1CCc2ccccc2C1 | -0.5 | -1.3 | 2.9 | · | 3.8 | 20.4 | · | ·
CC(O)CNCCOc1ccccc1OCc1ccccc1 (centres undefined) | 9.3 | -1.0 | 2.1 | · | -2.2 | -16.1 | · | ·
CCC(=NCCc1c(C)[nH]c2ccc(OC(F)(F)F)cc12)C1=C(O)CC(c2ccccc2)CC1=O (centres undefined) | -4.7 | 0.2 | 10.1 | · | -17.9 | 21.6 | · | ·
CC(C)CNC(=O)c1cc2nc(C3CC3)cc(C(F)(F)F)n2n1 | -4.4 | · | 1.5 | 4.3 | 4.0 | -20.7 | · | ·
COCCN(Cc1cc2cc(C)ccc2nc1Cl)C(=O)Nc1ccccc1OC | 3.4 | 2.1 | 2.1 | · | -5.4 | -16.0 | · | ·
COc1ccc(OC)c(NC(=O)c2ccc(-c3cccs3)cc2)c1 | 22.4* | 3.9 | 2.3 | · | -34.0 | -66.4 | 9.3 | 10.4
CC(C)(C)NC(=S)N/N=C/c1c(Cl)cccc1Cl | · | 2.9 | · | · | -46.3 | -25.0 | · | ·
O=[N+]([O-])c1ccccc1-c1ccc(C(=S)N2CCCC2)o1 | 1.8 | -0.6 | 4.1 | · | 5.8 | -11.2 | · | ·
Cc1cc(Nc2ccc([N+](=O)[O-])cc2)nc2ccccc12 | 24.1* | -0.3 | 3.8 | · | 2.9 | 21.3 | 6.7 | 15.6
COC(=O)COc1cccc2c(=O)n(CC(=O)N3CCCCC3)ccc12 | · | 0.1 | · | · | 10.8 | 16.6 | · | ·
Cc1cc(C)n(-c2nc3c(c(=O)[nH]c(=O)n3C)n2Cc2ccccc2)n1 | 3.7 | -5.8 | 1.3 | 0.9 | -2.2 | 13.6 | · | ·
CCOC(=O)N1CCN(CC(O)COc2ccc(OC)cc2C(C)(C)C)CC1 (centres undefined) | 9.0 | 1.8 | 4.7 | 3.4 | 3.2 | -18.7 | · | ·
CCCCNC(=S)N(C)/N=C/c1ccc2c(c1)OCO2 | 22.2* | -0.4 | 3.1 | 9.7 | -17.5 | -21.1 | 9.4 | 11.2
O=C(N/N=C\c1ccc(F)cc1)c1csnn1 | · | 0.8 | 2.4 | 3.1 | · | · | · | ·
O=C(NC(=S)NCc1ccc(F)cc1)c1ccccc1 | 23.3* | -1.4 | 1.7 | 6.4 | -12.6 | -16.9 | 3.7 | 2.6
CCN(CC)S(=O)(=O)c1cc(NC(=O)COc2ccc(C#N)cc2OC)ccc1C | 24.5* | -1.6 | 2.2 | 11.8 | -9.1 | -24.9 | 12.2 | 29.0*
CC(=O)c1ccc(OCCCC(=O)NC2CCCc3ccccc32)cc1 (centres undefined) | 5.2 | -1.8 | 4.3 | 4.1 | -7.6 | -13.9 | · | ·
COc1ccc(NC(=O)c2sccc2SCc2cccc(C(F)(F)F)c2)cc1 | 31.5* | -0.2 | 2.8 | 6.1 | -27.5 | -25.7 | 6.8 | 8.0
CC12CC3(C)CC(C)(C1)CC(C(=O)NC(=S)N1CCCC1)(C2)C3 | 8.3 | -0.2 | 4.2 | · | 3.7 | -0.9 | · | ·
COC(=O)c1c(NC(=O)C2CCCCC2C(=O)O)sc2c1CCCCC2 (centres undefined) | 89.2* | -0.9 | 2.0 | · | -4.9 | -0.4 | 8.1 | 5.2
SMILES | NPY-Y1 antag | b-catenin transl | MT stabilizer | NPY Y2 blocker | NPY2 pot ag | NPY1 pot ag | NPY1 antag conf | NPY2 antag ctr
CCc1ccc(NC(=O)COC(=O)CN2C(=O)COc3ccccc32)cc1 | 0.3 | -8.3 | 3.1 | 1.0 | -12.3 | 4.6 | · | ·
Cc1ccc(C2C(C(=O)c3cccs3)=C(O)C(=O)N2c2nnc(C)s2)cc1 (centres undefined) | 27.2* | -0.7 | 3.7 | · | -15.8 | -1.6 | 30.5* | 20.7*
COc1cc(/C=C/C(=O)NC(C)CCc2ccccc2)cc(OC)c1OC (centres undefined) | 21.6* | -0.5 | 2.4 | 4.9 | -8.6 | -18.1 | 6.4 | 9.9
C=CCN1C(=O)C(CC(=O)Nc2ccc(OCCC)cc2)N(CCCN2CCN(Cc3ccccc3)CC2)C1=S (centres undefined) | -10.6 | · | 3.7 | · | 13.5 | 19.7 | · | ·
Cc1cccc(Oc2sc(C(=O)c3ccccc3)c(N)c2C#N)c1C | 24.4* | · | 1.7 | 9.1 | 1.5 | -6.4 | 4.3 | 6.5
COc1ccc(-n2cc(-c3ccccc3)c3c(NCCCN4CCOCC4)ncnc32)cc1 | 26.1* | -0.8 | · | · | -26.6 | -17.5 | 12.6 | 7.2
COc1ccc(C2Nc3ccccc3C(=O)N2Cc2ccccc2)cc1COc1ccccn1 (centres undefined) | 35.8* | -2.1 | 3.4 | 14.5 | -17.4 | -4.5 | 4.4 | 6.1
CCOC(=O)c1c(CSc2cccs2)n(C)c2cc(Br)c(O)c(CN(C)C)c12 | 59.4* | -0.6 | 6.6 | · | -52.9 | -60.0 | 51.2* | 47.8*
CC(/C=N/Nc1ncc(C)c(=O)[nH]1)=C\c1ccccc1 | 15.6 | -0.9 | 7.1 | · | -16.8 | -4.2 | · | ·
CC(/C=N/n1c(COc2ccccc2)n[nH]c1=S)=C\c1ccccc1 | 30.8* | 0.1 | 1.6 | 10.9 | -29.8 | -31.1 | 6.1 | 6.5
CCCCn1c(SCC(=O)N2CCC(C)CC2)nc2ccsc2c1=O | 20.8* | -4.5 | 2.3 | 16.8 | -18.9 | 20.8 | 13.2 | 3.7
COc1ccc(-c2cc(-c3ccco3)[nH]c(=O)c2C#N)cc1OC | · | 0.9 | · | · | 0.6 | 6.3 | · | ·
O=C(c1cc2sccc2n1Cc1ccc(F)cc1)N1CCCc2ccccc21 | 24.1* | -1.5 | 2.2 | 14.6 | -10.0 | -29.9 | 12.2 | 18.9*
CS(=O)(=O)N1CCN(C(=O)c2ccc(Cl)s2)CC1 | 3.5 | -3.7 | 4.0 | · | -5.8 | 2.4 | · | ·
c1ccc(Cc2nnc3sc(-c4ccccn4)nn23)cc1 | 5.0 | 0.0 | 3.2 | 6.8 | -2.6 | -25.1 | · | ·
O=C(Nc1ccc(F)cc1F)c1sccc1SCc1cccc(C(F)(F)F)c1 | 47.7* | · | 2.0 | 7.0 | -21.8 | -32.1 | 22.6* | 17.1*
Cc1cc(C(=O)CSc2nc3ccccc3c(=O)n2C)c(C)n1CC1CCCO1 (centres undefined) | 27.4* | 2.6 | 4.2 | · | 13.7 | -27.2 | 33.4* | 12.0
